Test results from ChEMBL document CHEMBL1130284, “Analogues of N alpha-(4-amino-4-deoxypteroyl)-N delta-hemiphthaloyl-L-ornithine (PT523) modified in the side chain: synthesis and biological evaluation” (J Med Chem, 1997).

Tests used:
SCC-25 = experiment: In vitro antitumor activity against SCC25 human head and neck squamous carcinoma cells containing 10% fetal bovine serum; format: functional, cell-based
In short: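 Clonogenic assay. Cells kept in Dulbecco's MEM with 10% FBS and hydrocortisone (400 µg/L). Exponential-phase cells preincubated without drug for 48 h, exposed to 0.01-5000 nM for 72 h, then replated in fresh medium. After 14 days, colonies of ≥5 cells stained with crystal violet and counted. Survival taken as % of untreated controls and IC50 estimated from a log-log plot. Replicate plates, at least three separate days.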

[1] = target: T1, Dihydrofolate reductase (Homo sapiens) (UniProt P00374)
T1 sequence (whole entry): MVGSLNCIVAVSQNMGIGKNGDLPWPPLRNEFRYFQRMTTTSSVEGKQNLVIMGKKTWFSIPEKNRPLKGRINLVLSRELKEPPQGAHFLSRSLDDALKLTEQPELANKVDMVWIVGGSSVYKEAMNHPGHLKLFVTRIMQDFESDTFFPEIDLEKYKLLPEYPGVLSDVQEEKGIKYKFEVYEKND

A549 = experiment: In vitro antitumor activity against A549 human non-small lung carcinoma cells containing 10% fetal bovine serum; format: functional, cell-based
In short: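 Cells plated at 2000-3000/well in RPMI with 10% fetal bovine serum and left to adhere for 24 h at 37 °C in humidified 5% CO2. Drug (0.1-1000 nM) then added for a further 72 h of continuous exposure. Sulforhodamine B staining read-out. Growth taken as % of untreated controls and plotted against log drug concentration to give IC50.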

OVCAR-5 = experiment: The IC50 value was measured on OVCAR-5 cell line in ovarian tumor type.; format: functional, cell-based; conditions: Homo sapiens
In short: (§1)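 Standard NCI cell-line panel protocol. Cells plated in 96-well format and treated continuously with drug for 48 h. Total protein stained with Sulforhodamine B and IC50 derived.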

HCT-116 = experiment: The IC50 value was measured on HCT116 cell line in colon tumor type.; format: functional, cell-based; conditions: Homo sapiens; in short: as §1
LOX IMVI [2] = experiment: The IC50 value was measured on LOX […] cell line in melanoma tumor ty; format: functional, cell-based; conditions: Homo sapiens; in short: as §1
UACC-62 = experiment: The IC50 value was measured on UACC-62 cell line in melanoma tumor type.; format: functional, cell-based; conditions: Homo sapiens; in short: as §1
NCI-H522 = experiment: The IC50 value was measured on NCl-H522 cell line in NSCL tumor type.; format: functional, cell-based; conditions: Homo sapiens; in short: as §1
NCI-H460 = experiment: The IC50 value was measured on NCl-H460 cell line in NSCL tumor type; format: functional, cell-based; conditions: Homo sapiens; in short: as §1
DU-145 = experiment: The IC50 value was measured on DU-145 cell line in prostate tumor type.; format: functional, cell-based; conditions: Homo sapiens; in short: as §1
UO-31 = experiment: The IC50 value was measured on UO-31 cell line in renal tumor type.; format: functional, cell-based; conditions: Homo sapiens; in short: as §1
MCF7 = experiment: The IC50 value was measured on MCF-7 cell line in breast tumor type; format: functional, cell-based; conditions: Homo sapiens; in short: as §1
SF-268 = experiment: The IC50 value was measured on SF-268 cell line in CNS tumor type.; format: functional, cell-based; conditions: Homo sapiens; in short: as §1
SK-MEL-28 = experiment: The IC50 value was measured on SKMEL-28 cell line in melanoma tumor type.; format: functional, cell-based; conditions: Homo sapiens; in short: as §1
Malme-3M = experiment: The IC50 value was measured on MALME-3M cell line in melanoma tumor type; format: functional, cell-based; conditions: Homo sapiens; in short: as §1
HT-29 = experiment: The IC50 value was measured on HT-29 cell line in colon tumor type.; format: functional, cell-based; conditions: Homo sapiens; in short: as §1
SW-620 = experiment: The IC50 value was measured on SW-620 cell line in colon tumor type.; format: functional, cell-based; conditions: Homo sapiens; in short: as §1
OVCAR-8 = experiment: The IC50 value was measured on OVCAR-8 cell line in ovarian tumor type.; format: functional, cell-based; conditions: Homo sapiens; in short: as §1
NCI-H23 = experiment: The IC50 value was measured on NCl-H23 cell line in NSCL tumor type.; format: functional, cell-based; conditions: Homo sapiens; in short: as §1
SF-539 = experiment: The IC50 value was measured on SF-539 cell line in CNS tumor type.; format: functional, cell-based; conditions: Homo sapiens; in short: as §1
SK-MEL-5 = experiment: The IC50 value was measured on SK-MEL-5 cell line in melanoma tumor type.; format: functional, cell-based; conditions: Homo sapiens; in short: as §1
ACHN = experiment: The IC50 value was measured on ACHN cell line in renal tumor type.; format: functional, cell-based; conditions: Homo sapiens; in short: as §1
HCT-15 = experiment: The IC50 value was measured on HCT-15 cell line in colon tumor type.; format: functional, cell-based; conditions: Homo sapiens; in short: as §1
PC-3 = experiment: The IC50 value was measured on PC-3 cell line in prostate tumor type.; format: functional, cell-based; conditions: Homo sapiens; in short: as §1
NCI/ADR-RES = experiment: The IC50 value was measured on MCF7-ADR cell line in breast tumor type.; format: functional, cell-based; conditions: Homo sapiens; in short: as §1
EKVX = experiment: The IC50 value was measured on EKVX cell line in NSCL tumor type.; format: functional, cell-based; conditions: Homo sapiens; in short: as §1
KM12 = experiment: The IC50 value was measured on KM-12 cell line in colon tumor type.; format: functional, cell-based; conditions: Homo sapiens; in short: as §1
OVCAR-3 = experiment: The IC50 value was measured on OVCAR-3 cell line in ovarian tumor t; format: functional, cell-based; conditions: Homo sapiens; in short: as §1
Mus musculus [3] = experiment: Time to reach 10 mm Tumor size of subcutaneously implanted SCC-VII squamous cell carcinoma in mice; conditions: route subcutaneous
SNB-75 = experiment: The IC50 value was measured on SNB-75 cell line in CNS tumor type.; format: functional, cell-based; conditions: Homo sapiens; in short: as §1
Mus musculus [4] = experiment: Tumor size of subcutaneously implanted SCC-VII squamous cell carcinoma in mice on day 0; conditions: route subcutaneous
Mus musculus [5] = experiment: Tumor size of subcutaneously implanted SCC-VII squamous cell carcinoma in mice on day 7; conditions: route subcutaneous
Mus musculus [6] = experiment: Tumor growth delay of subcutaneously implanted SCC-VII squamous cell carcinoma in mice; conditions: route subcutaneous
LOX IMVI [7] = experiment: The IC50 value was measured on LOX IMVI cell line in melanoma tumor ty; format: functional, cell-based; conditions: Homo sapiens; in short: as §1
786-0 = experiment: cells; conditions: Homo sapiens

With `Nc1nc(N)c2nc(CNc3ccc(C(=O)NC(CCCNC(=O)c4cc(Cl)c(Cl)cc4C(=O)O)C(=O)O)cc3)cnc2n1` (centres undefined) the IC50 (SCC-25) was 18 nM and the IC50/[E] (nM milliunit-1) [1] was 2.4.
`Nc1nc(N)c2nc(CNc3ccc(C(=O)NC(CCCNC(=O)c4cccc(C(=O)O)c4)C(=O)O)cc3)cnc2n1` (centres undefined) was tested, and the IC50 (A549) was 45 nM, the IC50 (SCC-25) was 2.9 nM and the IC50/[E] (nM milliunit-1) [1] was 2.2.
Compound `Nc1nc(N)c2nc(CNc3ccc(C(=O)NC(CCCCNC(=O)c4ccccc4C(=O)O)C(=O)O)cc3)cnc2n1` (centres undefined) has an IC50 (OVCAR-5) of over 1000 nM, an IC50 (HCT-116) of 0.6 nM and an IC50 (LOX IMVI [2]) of 0.9 nM. It also gave an IC50 (UACC-62) of over 1000 nM, an IC50 (NCI-H522) of over 1000 nM and an IC50 (NCI-H460) of 4.2 nM. The IC50 (DU-145) was 9.1 nM, the IC50 (A549) was 5.2 nM and the IC50 (UO-31) was 7.8 nM. It also gave an IC50 (MCF7) of 5 nM, an IC50 (SF-268) of 8.4 nM and an IC50 (SK-MEL-28) of over 1000 nM. For the same compound, the IC50 (Malme-3M) was over 1000 nM, the IC50 (HT-29) was 5.7 nM and the IC50 (SW-620) was 3.4 nM. It also gave an IC50 (OVCAR-8) of 5.9 nM, an IC50 (NCI-H23) of 9.2 nM and an IC50 (SF-539) of 26 nM. It also gave an IC50 (SK-MEL-5) of 91 nM, an IC50 (ACHN) of 5.2 nM and an IC50 (HCT-15) of 5.2 nM. The IC50 (PC-3) was 5 nM, the IC50 (NCI/ADR-RES) was 9.1 nM and the IC50 (EKVX) was 36 nM. For the same compound, the IC50 (KM12) was 4.9 nM and the IC50 (OVCAR-3) was over 1000 nM.
Work on `CN(Cc1cnc2nc(N)nc(N)c2n1)c1ccc(C(=O)N[C@@H](CCC(=O)O)C(=O)O)cc1` [METHOTREXATE] yielded an IC50 (OVCAR-5) of over 1000 nM, an IC50 (HCT-116) of 30 nM and an IC50 (UACC-62) of 28 nM. The IC50 (NCI-H522) was 229 nM, the IC50 (NCI-H460) was 28 nM and the Time (Mus musculus [3]) was 12 days. For the same compound, the IC50 (DU-145) was 23 nM, the IC50 (A549) was 23 nM and the IC50 (SCC-25) was 27 nM. The IC50 (SNB-75) was over 10000 nM, the IC50 (UO-31) was 191 nM and the Tumor size (Mus musculus [4]) was 1.6 mm. For the same compound, the IC50 (MCF7) was 36 nM, the Tumor size (Mus musculus [5]) was 7.3 mm and the IC50 (SF-268) was 52 nM. It also gave an IC50 (SK-MEL-28) of over 1000 nM, a TGD (Mus musculus [6]) of 5 days and an IC50 (Malme-3M) of over 1000 nM. For the same compound, the IC50 (HT-29) was 32 nM, the IC50 (SW-620) was 33 nM and the IC50 (LOX IMVI [7]) was 26 nM. The IC50 (OVCAR-8) was 31 nM, the IC50 (NCI-H23) was 43 nM and the IC50 (SF-539) was 35 nM. For the same compound, the IC50 (SK-MEL-5) was 87 nM, the IC50 (786-0) was 33 nM and the IC50 (ACHN) was 40 nM. The IC50 (HCT-15) was 30 nM, the IC50 (PC-3) was 2 nM and the IC50 (NCI/ADR-RES) was 78 nM. The IC50 (EKVX) was over 1000 nM, the IC50 (KM12) was 42 nM and the IC50 (OVCAR-3) was 398 nM.
